Assays:
in vivo = details: rat, brain/plasma, po, 16 mg/kg
[1] = Inhibition of amyloid beta (1 to 42) aggregation after 24 hrs by Thioflavin-T fluorescence assay
How it was run: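 Nonaggregate Aβ1-42 (44 μM working solution) was then added, and plates were agitated at 37 °C for 24 h. Read-out used 10 μM ThT in Na2HPO4 pH 6.5 (ex 450/em 486 nm), in triplicate; IC50 came from % residual aggregate dose-response.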

Mus musculus [2] = experiment: Toxicity in mouse assessed as incidence of discomfort at 25 mg/kg, sc; format: organism-based; set-up: dose 25 mg/kg, route subcutaneous; details: in vivo
[3] = Cmax in mouse brain at 25 mg/kg, sc; format: ADME, organism-based; set-up: dose 25 mg/kg, route subcutaneous
How it was run: (§1)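 Mice received 25 mg/kg sc in ethanol/PEG-400/saline (10:40:50). Trunk blood and brain were collected at 0–240 min. Plasma and brain homogenate were solid-phase extracted and quantified by RP-HPLC (UV 224 nm, internal standard), n = 3. Cmax and tmax were read directly from the data; brain and plasma AUCt were calculated by the linear trapezoidal rule to give the brain/plasma ratio.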

[4] = Ratio of drug level from brain to plasma in mouse at 25 mg/kg, sc; format: ADME, organism-based; set-up: dose 25 mg/kg, route subcutaneous; details: read-out: BPR
How it was run: as §1

[5] = Tmax in mouse brain at 25 mg/kg, sc; format: ADME, organism-based; set-up: dose 25 mg/kg, route subcutaneous
How it was run: as §1

Mus musculus [6] = experiment: Toxicity in mouse assessed as incidence of side effect at 25 mg/kg, sc; format: organism-based; set-up: dose 25 mg/kg, route subcutaneous; details: in vivo
[7] = Ratio of drug level from brain to plasma in rat administered via intranasal route; format: ADME; details: inhaled or intranasal, read-out: BPR

| IC50 ([1]; read-out: IC50) [µM] | SMILES | further results |
| --- | --- | --- |
|  | Cl.Nc1c2c(nc3ccccc13)CCCC2.O | Kp (in vivo): 5 |
|  | COC(=O)c1ccc(Nc2ccc(OC)c3ccccc23)cc1 | IC50 [1]: ND(Insoluble) |
| > 5 | COc1ccccc1Nc1ccc(OC)c2ccccc12 |  |
| 5.6 | COc1ccc(Nc2ccc(OC)c3ccccc23)cc1 | Activity (Mus musculus [2]): Non-toxic; Cmax [3]: 410 ng/mL; Kp [4]: 2; Tmax [5]: 1 h; Activity (Mus musculus [6]): Non-toxic |
| > 5 | COc1ccc(I)cc1Nc1ccc(OC)c2ccccc12 |  |
| > 80 | COc1ccc(Nc2ccc(OC)c3ccccc23)cc1C(=O)O |  |
| 14.1 | O=C(O)c1ccccc1Nc1c(O)ccc2ccccc12 |  |
| > 20 | COC(=O)c1ccccc1Nc1c(O)ccc2ccccc12 |  |
| > 5 | COC(=O)c1ccccc1Nc1c(OC)ccc2ccccc12 |  |
| 2.4 | Oc1c(Nc2ccccc2)ccc2ccccc12 |  |
| 2.6 | O=C(O)c1ccc(Nc2ccc3ccccc3c2O)cc1 |  |
|  | COC(=O)c1ccc(Nc2ccc3ccccc3c2O)cc1 | IC50 [1]: ND(Insoluble) |
| 33.6 | COc1c(Nc2ccccc2)ccc2ccccc12 |  |
| > 20 | COc1c(Nc2ccc(C(=O)O)cc2)ccc2ccccc12 |  |
| > 20 | COC(=O)c1ccc(Nc2ccc3ccccc3c2OC)cc1 |  |
| > 5 | COc1c(Nc2ccc(I)cc2)ccc2ccccc12 |  |
|  | Oc1ccc2ccccc2c1Nc1c(O)ccc2ccccc12 | IC50 [1]: ND(Unstable) |
| 5.7 | COc1ccc2ccccc2c1Nc1c(OC)ccc2ccccc12 |  |
| 10.9 | Oc1ccc(Sc2ccc(O)c3ccccc23)cc1 |  |
|  | COc1ccc(Sc2ccc(OC)c3ccccc23)cc1 | IC50 [1]: ND(Insoluble) |
| > 100 | O=S(=O)(c1ccc(O)cc1)c1ccc(O)c2ccccc12 |  |

| IC50 ([1]; read-out: IC50) [µM] | SMILES | further results |
| --- | --- | --- |
|  | COc1ccc(S(=O)(=O)c2ccc(OC)c3ccccc23)cc1 | IC50 [1]: ND(Insoluble) |
| 1.1 | O=C1c2ccccc2C(=O)c2c(O)c(O)cc(Nc3ccc(S(=O)(=O)O)cc3)c21 |  |
| > 100 | O=C(O)c1ccc(Nc2cccc3ccccc23)cc1 |  |
| > 20 | COC(=O)c1ccc(Nc2cccc3ccccc23)cc1 |  |
| > 30 | Fc1ccc(Nc2ccc(F)c3ccccc23)cc1 |  |
| > 5 | CSc1ccc(Nc2ccc(F)c3ccccc23)cc1 |  |
| 2.7 | COc1ccc(Nc2ccc([N+](=O)[O-])c3ccccc23)cc1 |  |
| 2.2 | CSc1ccc(Nc2ccc(N(C)C)c3ccccc23)cc1 |  |
| 5.4 | Oc1ccc(Nc2ccccc2)c2ccccc12 |  |
|  | OCc1ccc(Nc2ccc(O)c3ccccc23)cc1 | IC50 [1]: ND(Unstable) |
| 57.4 | O=C(O)c1ccc(Nc2ccc(O)c3ccccc23)cc1 |  |
| 5.1 | COC(=O)c1ccc(Nc2ccc(O)c3ccccc23)cc1 |  |
| 1 | Oc1ccc(Nc2ccc(O)c3ccccc23)cc1 |  |
| 46.1 | O=C(O)c1cc(Nc2ccc(O)c3ccccc23)ccc1O |  |
|  | COc1ccc(Nc2ccccc2)c2ccccc12 | IC50 [1]: ND(Insoluble) |
| > 60 | COc1ccc(Nc2ccc(C(=O)O)cc2)c2ccccc12 |  |
| 1 | O=C(O)c1ccccc1Nc1ccc(CCCc2ccc(Cl)c(Cl)c2)cc1 |  |
| 0.1 | O=C(O)c1c(Nc2ccc(CCc3ccc(Cl)c(Cl)c3)cc2)cccc1C(F)(F)F |  |
| 2 | O=C(O)c1ccccc1Nc1ccc(CCc2ccc(Cl)c(Cl)c2)cc1 |  |
| 38.2 | O=C(O)c1cc2ccccc2c(Cc2c(O)c(C(=O)O)cc3ccccc23)c1O [PAMOIC ACID] |  |
|  | CCN(C)C(=O)Oc1cccc([C@H](C)N(C)C)c1 [RIVASTIGMINE] | Kp [7]: 3 |

Reference: ChEMBL document CHEMBL2169883, “Design, synthesis, and structure-activity relationship of N-arylnaphthylamine derivatives as amyloid aggregation inhibitors” (J Med Chem, 2012)
